Reference: ChEMBL document CHEMBL3621080, “Dihydrithieno[2,3-b]naphto-4,9-dione analogues as anticancer agents: Synthesis and in cell pharmacological studies” (Eur J Med Chem, 2015)
The source made the active and inactive calls. The rule behind the calls is not given here.

Key:
[1] = Antiproliferative activity against human HuH7 cells assessed as growth inhibition incubated for 48 hrs by MTT assay; format: functional, cell-based; details: Huh-7, 48 h
In short: (§1)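 Cell lines were grown at 37 °C in 5% CO2 with 10% FBS and penicillin/streptomycin, in DMEM for HuH7 and LN229 and in RPMI-1640 for BxPC3 and MCF7. Cells were seeded at 10^5 per well and left 24 h to attach. Compounds were then added at […] for 48 h. MTT at 1 mg/mL was applied for 2 h at 37 °C in the dark, formazan was dissolved in DMSO and read at 570 nm. Results are relative to 0.5% DMSO vehicle control, with IC50 by linear/polynomial regression, in triplicate.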

MCF7 = experiment: Antiproliferative activity against human MCF7 cells assessed as growth inhibition incubated for 48 hrs by MTT assay; format: functional, cell-based; details: MCF7, 48 h; in short: as §1
[2] = (§2) Cytotoxicity against rat H9c2 cells assessed as cell growth at 2.5 uM incubated for 48 hrs by MTT assay relative to control; format: cell-based; details: H9c2 cells, read-out: Activity
[3] = Antiproliferative activity against human BxPC3 cells assessed as growth inhibition incubated for 48 hrs by MTT assay; format: functional, cell-based; details: BXPC-3, 48 h; in short: as §1
[4] = Antiproliferative activity against human LN229 cells assessed as growth inhibition incubated for 48 hrs by MTT assay; format: functional, cell-based; details: LN-229, 48 h; in short: as §1
H9c2 [5] = experiment: Cytotoxicity against rat H9c2 cell membrane assessed as induction of lipid peroxidation at 2.5 uM incubated for 48 hrs by TBARS method; format: cell-based; details: h9c2, 48 h
In short: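 H9C2 cells were treated for 48 h at […] and lysed in ice-cold Tris/NaCl/EDTA/1% Triton with protease inhibitors. Membranes were pelleted at 1200 g for 10 min and the protein content measured. Membrane aliquots were heated at 100 °C for 30 min in 15% TCA/0.3% TBA in 0.12 N HCl, cooled and centrifuged, and the TBA adduct read at 532 nm. Values are per mg protein, mean ± SEM, n=3.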

[6] = Cytotoxicity against human LN229 cells assessed as growth inhibition at 0.6 uM incubated for 48 hrs by MTT assay relative to control; format: functional, LN-229; design: scale not given: the % may be the effect or the level left
[7] = Drug uptake in human LN229 cell cytoplasm at 0.6 uM incubated for 48 hrs by confocal microscopy; format: ADME, cell-based; details: ln229, 48 h
In short: (§3)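 LN229 cells were treated for 48 h at […] and fixed in 4% paraformaldehyde. Nuclei were counterstained with DAPI and vimentin immunostained. Compound localisation was imaged by its red signal using confocal microscopy.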

H9c2 [8] = experiment: as §2; format: cell-based; details: h9c2, 48 h, 2.5 µM
LN-229 [9] = experiment: Induction of lipid peroxidation in human LN229 cells assessed as increase in TBARS level at 0.6 uM incubated for 48 hrs by TBARS assay; format: functional
In short: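 LN229 cells in DMEM with 10% FBS, treated 48 h. Lysed in ice-cold Tris/NaCl/EDTA/1% Triton with protease inhibitors, spun 1200 g for 10 min; membrane pellet redissolved and protein measured. Membranes heated with 15% TCA/0.3% TBA in 0.12 N HCl at 100 °C for 30 min, cooled, spun 15,000 g, read at 532 nm. TBARS expressed per mg protein; mean of three experiments.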

[10] = Down regulation of AKT expression in human LN229 cells at 0.6 uM incubated for 48 hrs by Western blot method; format: functional, cell-based; details: LN-229
In short: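 LN229 cells grown in DMEM with 10% FBS and penicillin/streptomycin at 37 °C, 5% CO2, treated 48 h. Cells washed in ice-cold PBS/BSA and lysed in Triton/deoxycholate buffer with protease inhibitors. Equal protein run on SDS-PAGE, then nitrocellulose. Anti-AKT overnight in TBS/1% milk/0.05% Tween 20; tubulin also probed. HRP secondary 1 h at room temperature.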

LN-229 [11] = experiment: Induction of apoptosis in human LN229 cells assessed as caspase-3 activation at 0.6 uM incubated for 48 hrs by cell-free caspase-3 activity assay
LN-229 [12] = experiment: Induction of cell differentiation in human LN229 cells assessed as vimentin remodelling at 0.6 uM incubated for 48 hrs by immunostaining method; format: functional, cell-based
In short: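 LN229 cells were treated for 48 h at […], fixed in 4% paraformaldehyde and permeabilised 5 min in 1% Triton. They were stained with anti-vimentin (1:1000) followed by Cy3 anti-rabbit IgG (1:200, 45 min), with DAPI nuclei, and imaged by confocal microscopy.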

LN-229 [13] = experiment: Inhibition of glucose uptake in human LN229 cells assessed as glucose concentration per ug protein at 0.6 uM incubated for 48 hrs by liquid scintillation method relative to control; format: functional
LN-229 [14] = experiment: Inhibition of glucose uptake in human LN229 cells assessed as glucose concentration per ug protein at 0.6 uM incubated for 48 hrs by liquid scintillation method (reference value: 98 +/- 8 mg/dl/ug protein); format: functional
[15] = Drug uptake in human LN229 cell nucleus at 0.6 uM incubated for 48 hrs by confocal microscopy; format: ADME, cell-based; details: ln229, 48 h; in short: as §3

| Structure (SMILES) | IC50 [1] | IC50 (MCF7) | viability at 48 h, 2.5 µM [2] | IC50 [3] | IC50 [4] | Activity (H9c2 [5]) | Activity [6] | also measured |
| --- | --- | --- | --- | --- | --- | --- | --- | --- |
| O=C(NC1(C(=O)NCc2ccc(Cl)cc2)CSC2=C1C(=O)c1ccccc1C2=O)c1ccc(Cl)cc1 (configuration not stated) | 440 nM | 470 nM | 61% | 660 nM | 320 nM | Toxic |  |  |
| O=C(CNc1ccc(Cl)cc1)NC1(CO)CSC2=C1C(=O)c1ccccc1C2=O (configuration not stated) | 3510 nM | 2120 nM |  | 2180 nM | 1230 nM |  |  |  |
| Cl.O=C(CN1CCCCC1)NC1(C(=O)NCc2ccc(Cl)cc2)CSC2=C1C(=O)c1ccccc1C2=O (configuration not stated) | 1020 nM | 820 nM |  | 830 nM | 610 nM | Non-toxic | 50% | Drug uptake [7]: Active; Activity (H9c2 [8]): Non-toxic; fold change (FC) (LN-229 [9]): 5; fold change (FC) [10]: 2; fold change (FC) (LN-229 [11]): 3; Activity (LN-229 [12]): Active; fold change (FC) (LN-229 [13]): 2.2; Activity (LN-229 [14]): 215 mg/dL |
| Cl.O=C(CN1CCCCC1)N[C@@]1(C(=O)NCc2ccc(Cl)cc2)CSC2=C1C(=O)c1ccccc1C2=O |  |  |  |  |  |  | 50% |  |
| Cl.O=C(CN1CCCCC1)NC1(CO)CSC2=C1C(=O)c1ccccc1C2=O (configuration not stated) | 960 nM | 1260 nM | 83% | 2510 nM | 510 nM | Toxic |  |  |
| COc1cccc2c1C(=O)c1c(O)c3c(c(O)c1C2=O)C[C@@](O)(C(=O)CO)C[C@@H]3O[C@H]1C[C@H](N)[C@H](O)[C@H](C)O1 [DOXORUBICIN] | 1110 nM |  | 53% | 1780 nM | 2250 nM | Toxic |  | Drug uptake [15]: Active; Activity (LN-229 [14]): 120 mg/dL |
| O=C(CNCc1ccc(Cl)cc1)NC1(CO)CSC2=C1C(=O)c1ccccc1C2=O (configuration not stated) | 3900 nM | 1720 nM |  | 1680 nM | 1250 nM |  |  |  |
| O=C(NC1(CO)CSC2=C1C(=O)c1ccccc1C2=O)c1ccc(Cl)cc1 (configuration not stated) | > 10000 nM | > 10000 nM |  | > 10000 nM | > 10000 nM |  |  |  |
| Cl.O=C(CN1CCCCC1)N[C@]1(C(=O)NCc2ccc(Cl)cc2)CSC2=C1C(=O)c1ccccc1C2=O |  |  |  |  |  |  | 48% |  |
